# According to ChEMBL document CHEMBL1154892, “Saponins and polyphenols from Fadogia ancylantha (makoni tea)” (J Nat Prod, 2010):
# Calls of active or inactive are those of the source. The calls are words filed in the database; no cut-off is given here.
# How the values were obtained:
# Staphylococcus aureus [1] = assay: Antibacterial activity against Staphylococcus aureus ATCC 6538 after 48 hrs by broth microdilution method; assay type: functional; settings: ATCC 6538, 48 h
# Method in brief: (§1)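 Broth microdilution in 96-well plates, in duplicate, per NCCLS (2001), ATCC strains. MBC taken as lowest concentration at which no microbial cell survived after 48 h incubation (bacteria) or 5 days (yeast and mold).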
# Aspergillus niger [2] = assay: Antifungal activity against Aspergillus niger ATCC 16404 after 5 days by broth microdilution method; assay type: functional; method in brief: as §1
# [3] = tested on: Radical scavenging activity; assay: Antioxidant activity assessed as DPPH radical scavenging activity after 10 mins; assay type: functional
# Method in brief: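 Methanolic sample solution added to DPPH solution (0.025 g/L in MeOH, prepared daily); vehicle alone in control tubes; absorbance read at 515 nm 10 min after start. α-Tocopherol positive control. Triplicate runs; EC50 calculated by Litchfield and Wilcoxon method.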
# Bacillus spizizenii [4] = assay: Antibacterial activity against Bacillus spizizenii ATCC 6633 after 48 hrs by broth microdilution method; assay type: functional; settings: ATCC 6633, 48 h; method in brief: as §1
# Escherichia coli [5] = assay: Antibacterial activity against Escherichia coli ATCC 8739 after 48 hrs by broth microdilution method; assay type: functional, organism-based; method in brief: as §1
# Candida albicans [6] = assay: Antifungal activity against Candida albicans ATCC 10231 after 5 days by broth microdilution method; assay type: functional; method in brief: as §1
# [7] = tested on: Staphylococcus epidermidis; assay: Antibacterial activity against Staphylococcus epidermidis ATCC 12228 after 48 hrs by broth microdilution method; assay type: functional; settings: ATCC 12228, 48 h; method in brief: as §1
# Staphylococcus aureus [8] = assay: Antibacterial activity against Staphylococcus aureus ATCC 6538 after 24 hrs by broth microdilution method; assay type: functional; settings: ATCC 6538, 24 h
# Method in brief: (§2)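 Broth microdilution in 96-well plates, in duplicate, following NCCLS (2001); ATCC Gram-positive and Gram-negative bacteria, a yeast and a mold. MIC taken as lowest concentration inhibiting microbial growth after 24 h.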
# Aspergillus niger [9] = assay: Antifungal activity against Aspergillus niger ATCC 16404 after 24 hrs by broth microdilution method; assay type: functional; settings: ATCC 16404, 24 h; method in brief: as §2
# Candida albicans [10] = assay: Antifungal activity against Candida albicans ATCC 10231 after 24 hrs by broth microdilution method; assay type: functional; settings: ATCC 10231, 24 h; method in brief: as §2
# Escherichia coli [11] = assay: Antibacterial activity against Escherichia coli ATCC 8739 after 24 hrs by broth microdilution method; assay type: functional; method in brief: as §2
# Bacillus spizizenii [12] = assay: Antibacterial activity against Bacillus spizizenii ATCC 6633 after 24 hrs by broth microdilution method; assay type: functional; settings: ATCC 6633, 24 h; method in brief: as §2
# Pseudomonas aeruginosa [13] = assay: Antibacterial activity against Pseudomonas aeruginosa ATCC 9027 after 24 hrs by broth microdilution method; assay type: functional; method in brief: as §2
# [14] = tested on: Staphylococcus epidermidis; assay: Antibacterial activity against Staphylococcus epidermidis ATCC 12228 after 24 hrs by broth microdilution method; assay type: functional; settings: ATCC 12228, 24 h; method in brief: as §2
# Pseudomonas aeruginosa [15] = assay: Antibacterial activity against Pseudomonas aeruginosa ATCC 9027 after 48 hrs by broth microdilution method; assay type: functional; method in brief: as §1
SMILES,EC50 [3],MIC (Staphylococcus aureus [8]),MIC (Aspergillus niger [9]),MIC (Candida albicans [10]),"MIC (Escherichia coli [11]; ATCC 8739, 24 h)",MIC (Bacillus spizizenii [12]),"MIC (Pseudomonas aeruginosa [13]; ATCC 9027, 24 h)",MIC [14],MIC (Escherichia coli [11]),MIC (Pseudomonas aeruginosa [13]),MBC (Staphylococcus aureus [1]),MBC (Aspergillus niger [2]),MBC (Bacillus spizizenii [4]),MBC (Escherichia coli [5]),"MBC (Candida albicans [6]; ATCC 10231, 120 h)",MBC [7],"MBC (Pseudomonas aeruginosa [15]; ATCC 9027, 48 h)",MBC (Candida albicans [6]),MBC (Pseudomonas aeruginosa [15]),"MBC (Aspergillus niger [2]; ATCC 16404, 120 h)"
Cc1c(C)c2c(c(C)c1O)CC[C@@](C)(CCC[C@H](C)CCC[C@H](C)CCCC(C)C)O2 [ALPHA-TOCOPHEROL],10.1 µg/mL,–,–,–,–,–,–,–,–,–,–,–,–,–,–,–,–,–,–,–
O=C(CCc1ccc(O)cc1)c1ccc(O[C@@H]2O[C@H](CO)[C@@H](O)[C@H](O)[C@H]2O)cc1O [CONFUSOSIDE],> 1000 µg/mL,4000 µg/mL,120 µg/mL,4000 µg/mL,2000 µg/mL,120 µg/mL,–,1000 µg/mL,–,inactive,4000 µg/mL,inactive,1000 µg/mL,inactive,–,2000 µg/mL,–,inactive,inactive,–

# The next lines start with results.
EC50 [3],MIC (Staphylococcus aureus [8]),MIC (Aspergillus niger [9]),MIC (Candida albicans [10]),"MIC (Escherichia coli [11]; ATCC 8739, 24 h)",MIC (Bacillus spizizenii [12]),"MIC (Pseudomonas aeruginosa [13]; ATCC 9027, 24 h)",MIC [14],MIC (Escherichia coli [11]),MIC (Pseudomonas aeruginosa [13]),SMILES,MBC (Staphylococcus aureus [1]),MBC (Aspergillus niger [2]),MBC (Bacillus spizizenii [4]),MBC (Escherichia coli [5]),"MBC (Candida albicans [6]; ATCC 10231, 120 h)",MBC [7],"MBC (Pseudomonas aeruginosa [15]; ATCC 9027, 48 h)",MBC (Candida albicans [6]),MBC (Pseudomonas aeruginosa [15]),"MBC (Aspergillus niger [2]; ATCC 16404, 120 h)"
> 1000 µg/mL,120 µg/mL,120 µg/mL,1000 µg/mL,4000 µg/mL,120 µg/mL,2000 µg/mL,250 µg/mL,–,–,O=C(CCc1ccc(O)cc1)c1ccc(O)cc1O [DAVIDIGENIN],500 µg/mL,inactive,500 µg/mL,inactive,2000 µg/mL,500 µg/mL,4000 µg/mL,–,–,–
28.4 µg/mL,2000 µg/mL,1000 µg/mL,4000 µg/mL,–,1000 µg/mL,4000 µg/mL,500 µg/mL,inactive,–,O=c1cc(-c2ccc(O)c(O)c2)oc2cc(O[C@@H]3O[C@H](CO)[C@@H](O)[C@H](O)[C@H]3O)ccc12,4000 µg/mL,inactive,1000 µg/mL,inactive,–,4000 µg/mL,–,inactive,inactive,–
20.4 µg/mL,4000 µg/mL,2000 µg/mL,4000 µg/mL,–,1000 µg/mL,–,1000 µg/mL,inactive,inactive,O=c1c(O[C@@H]2O[C@H](CO)[C@@H](O)[C@H](O)[C@H]2O)c(-c2ccc(O)c(O)c2)oc2cc(O)cc(O)c12 [ISOQUERCETIN],4000 µg/mL,–,2000 µg/mL,inactive,–,4000 µg/mL,–,inactive,inactive,4000 µg/mL
